For 66 molecules, IC50 results are on record in ChEMBL document CHEMBL1144257, “5-Chloroindoloyl glycine amide inhibitors of glycogen phosphorylase: synthesis, in vitro, in vivo, and X-ray crystallographic characterization” (Bioorg Med Chem Lett, 2005).

A value given as a limit tells only on which side of the number the result lay.

What is called IC50 is the concentration that gives 50% inhibition. The low end stands for greater potency in that assay, the high end for weaker potency in that assay.

One assay relates to SK-HEP1. Kind of assay: Inhibitory concentration against human SK-Hep-1 cells (hepatoma cell line). Type of assay: functional, cell-based. In short, it runs like this: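 SK-HEP-1 cells carrying pre-labeled ¹⁴C-glycogen, with phosphorylase activated by forskolin. Glycogenolysis is the ¹⁴C-glycogen (dpm) difference between basal and forskolin-treated cells. Inhibition is expressed as percent of forskolin-induced glycogenolysis in DMSO controls. IC50 from a 6-point curve (0.1–30μM), triplicate points, mean of ≥2 independent experiments where repeated.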

The target of assay [1] is T1, Glycogen phosphorylase, liver form (Homo sapiens, UniProt P06737).
T1 sequence (P06737 whole entry): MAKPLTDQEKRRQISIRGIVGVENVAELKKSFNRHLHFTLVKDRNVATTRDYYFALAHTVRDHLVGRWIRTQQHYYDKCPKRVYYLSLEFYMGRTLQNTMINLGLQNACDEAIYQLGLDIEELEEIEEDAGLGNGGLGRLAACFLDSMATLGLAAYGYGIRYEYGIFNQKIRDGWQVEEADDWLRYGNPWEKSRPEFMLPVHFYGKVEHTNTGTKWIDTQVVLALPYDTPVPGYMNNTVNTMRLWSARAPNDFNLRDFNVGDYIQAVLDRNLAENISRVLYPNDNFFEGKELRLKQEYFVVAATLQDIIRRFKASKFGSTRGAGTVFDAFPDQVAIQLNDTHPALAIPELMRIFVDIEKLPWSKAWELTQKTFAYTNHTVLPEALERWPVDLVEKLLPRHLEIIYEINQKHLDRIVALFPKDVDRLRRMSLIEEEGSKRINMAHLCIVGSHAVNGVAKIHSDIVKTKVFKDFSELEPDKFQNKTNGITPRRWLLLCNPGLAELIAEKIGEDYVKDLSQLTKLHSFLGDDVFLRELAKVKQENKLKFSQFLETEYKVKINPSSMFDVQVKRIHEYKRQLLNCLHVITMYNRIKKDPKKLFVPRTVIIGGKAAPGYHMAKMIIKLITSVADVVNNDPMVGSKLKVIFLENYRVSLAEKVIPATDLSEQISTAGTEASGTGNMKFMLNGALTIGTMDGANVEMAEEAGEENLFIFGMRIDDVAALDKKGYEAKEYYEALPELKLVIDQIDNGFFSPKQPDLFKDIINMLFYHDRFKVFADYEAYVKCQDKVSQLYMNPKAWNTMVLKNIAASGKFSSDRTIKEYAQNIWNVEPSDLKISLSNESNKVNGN
Kind of assay: Inhibitory concentration against glycogen phosphorylase.

With `O=C(NCC(=O)N(CCO)CC1CCCO1)c1cc2cc(Cl)ccc2[nH]1` (stereo not given), the IC50 in the assay on SK-HEP1 was 5700 nM; in assay [1] it was 550 nM.
Consider `O=C(NCC(=O)N(CCO)Cc1cccnc1)c1cc2cc(Cl)ccc2[nH]1`, for which the half-maximal inhibitory concentration (IC50) in assay [1] worked out at 1100 nM.
The same measure, in the same setting: with `NCCN(C(=O)CNC(=O)c1cc2cc(Cl)ccc2[nH]1)C1CCCC1` the figure was 1600 nM; with `O=C(NCC(=O)N(CCN1CCOCC1)C1CCCC1)c1cc2cc(Cl)ccc2[nH]1`, 1500 nM.
Consider `CN(CC1CC1)C(=O)CNC(=O)c1cc2cc(Cl)ccc2[nH]1`, for which the 50% inhibitory concentration (IC50) in the assay on SK-HEP1 turned out to be 1200 nM; in assay [1], 470 nM.
The corresponding values for `CN(C(=O)CNC(=O)c1cc2cc(Cl)ccc2[nH]1)C1CCC1` are 1000 nM and 170 nM.
The corresponding values for `CC(CCO)N(C(=O)CNC(=O)c1cc2cc(Cl)ccc2[nH]1)C1CCCC1` (stereo not given) are 1400 nM and 210 nM.
The like results for `O=C(NCC(=O)N(CCO)C1CCSC1)c1cc2cc(Cl)ccc2[nH]1` (stereo not given) were, in that order, 5000 nM and 340 nM.
`CN(CCc1ccccc1)C(=O)CNC(=O)c1cc2cc(Cl)ccc2[nH]1` showed an IC50 in assay [1] greater than 10000 nM.
Take `CN(C(=O)CNC(=O)c1cc2cc(Cl)ccc2[nH]1)C1CCN(C=O)C1` (stereo not given): the concentration for half-maximal inhibition (IC50) with SK-HEP1 was 19000 nM; in assay [1] it was 250 nM.
The like results for `O=C(NCC(=O)N(CCO)Cc1ncc[nH]1)c1cc2cc(Cl)ccc2[nH]1` were, in that order, 14000 nM and 430 nM.
`CN(C(=O)CNC(=O)c1cc2cc(Cl)ccc2[nH]1)C1CCC(O)CC1` (stereo not given) gave an IC50 in assay [1] of 2100 nM.
As to `O=C(NCC(=O)N(CCO)C1CCCCCCCCCCC1)c1cc2cc(Cl)ccc2[nH]1`, the IC50 was greater than 30000 nM with SK-HEP1 and 950 nM in assay [1].
Molecule `O=C(NCC(=O)N(CCOCc1ccccc1)C1CCCC1)c1cc2cc(Cl)ccc2[nH]1` gave an IC50 in assay [1] of 1600 nM.
Turning to `CN(C(=O)CNC(=O)c1cc2cc(Cl)ccc2[nH]1)c1ccccc1`, the half-inhibitory concentration (IC50) amounted to 7100 nM with SK-HEP1 and 210 nM in assay [1].
Regarding `O=C(NCC(=O)N(CCO)Cc1ccccc1)c1cc2cc(Cl)ccc2[nH]1`, the IC50 in the assay with SK-HEP1 turned out to be 2500 nM; in assay [1] it was 320 nM.
The corresponding values for `O=C(NCC(=O)N(CCO)C1CCCCCCCCC1)c1cc2cc(Cl)ccc2[nH]1` are greater than 30000 nM and 210 nM.
`CN(C(=O)CNC(=O)c1cc2cc(Cl)ccc2[nH]1)C1CC1`: in assay [1], the IC50 amounted to 670 nM.
In assay [1], `CN1CCC(N(C)C(=O)CNC(=O)c2cc3cc(Cl)ccc3[nH]2)C1` (stereo not given) displayed an IC50 of 9600 nM.
On to `O=C(NCC(=O)N(CCO)C1CCS(=O)(=O)CC1)c1cc2cc(Cl)ccc2[nH]1`, for which the concentration for half-maximal inhibition (IC50) with SK-HEP1 is greater than 30000 nM; in assay [1], 12 nM.
For `CN(CCO)C(=O)CNC(=O)c1cc2cc(Cl)ccc2[nH]1`, the figures for the IC50 (in the assay with SK-HEP1; in assay [1]) were 4000 nM and 570 nM, respectively.
The corresponding values for `CCCCN(C(=O)CNC(=O)c1cc2cc(Cl)ccc2[nH]1)C1CCCC1` are 9400 nM and 82 nM.
The like results for `O=C(NCC(=O)N(C(CO)CO)C1CCCC1)c1cc2cc(Cl)ccc2[nH]1` were, in that order, 9400 nM and 350 nM.
`CN(Cc1ccncc1)C(=O)CNC(=O)c1cc2cc(Cl)ccc2[nH]1` displayed an IC50 in assay [1] of 1600 nM.
The same measure, in the same setting: with `CC(C)OCCN(C(=O)CNC(=O)c1cc2cc(Cl)ccc2[nH]1)C1CCCC1` the figure was 1100 nM.
`O=C(NCC(=O)N(CCO)C1CC1)c1cc2cc(Cl)ccc2[nH]1`: the concentration for half-maximal inhibition (IC50) in the assay on SK-HEP1 stood at 4600 nM; in assay [1], 200 nM.
Take `CN(C)CCCN(C(=O)CNC(=O)c1cc2cc(Cl)ccc2[nH]1)C1CCCC1`: the IC50 in assay [1] is 5000 nM.
For `CC(O)CN(C(=O)CNC(=O)c1cc2cc(Cl)ccc2[nH]1)C1CCCC1` (stereo not given), the half-maximal inhibitory concentration (IC50) with SK-HEP1 was 1300 nM; in assay [1], 16 nM.
For the molecule `NC(=O)CN(C(=O)CNC(=O)c1cc2cc(Cl)ccc2[nH]1)C1CCCC1`, the IC50 in assay [1] was 4600 nM.
The same measure, in the same setting: with `NCCCN(C(=O)CNC(=O)c1cc2cc(Cl)ccc2[nH]1)C1CCCC1` the figure was 3000 nM.
Consider `O=C(NCC(=O)N(CCCCO)C1CCCC1)c1cc2cc(Cl)ccc2[nH]1`, for which the concentration for half-maximal inhibition (IC50) in assay [1] was found to be 3900 nM.
The same measure, in the same setting: with `CCCN(C(=O)CNC(=O)c1cc2cc(Cl)ccc2[nH]1)C1CCCC1` the figure was 340 nM.
With `O=C(NCC(=O)N(CCO)C1CCCCCCC1)c1cc2cc(Cl)ccc2[nH]1`, the 50% inhibitory concentration (IC50) came to 12000 nM with SK-HEP1 and 32 nM in assay [1].
In assay [1], `CN(Cc1ccccn1)C(=O)CNC(=O)c1cc2cc(Cl)ccc2[nH]1` registered a half-inhibitory concentration (IC50) of 1500 nM.
On the same count and under the same terms, with `CN(C)CCN(C(=O)CNC(=O)c1cc2cc(Cl)ccc2[nH]1)C1CCCC1` the figure was 9700 nM.
On the same count and under the same terms, with `CC(C)OCCCN(C(=O)CNC(=O)c1cc2cc(Cl)ccc2[nH]1)C1CCCC1` the figure was 670 nM; with `O=C(NCC(=O)N(C1CCCC1)C1CCCC1)c1cc2cc(Cl)ccc2[nH]1`, 660 nM.
As for `CN(C(=O)CNC(=O)c1cc2cc(Cl)ccc2[nH]1)c1ccccn1`, the IC50 in the assay with SK-HEP1 is 9900 nM; in assay [1], 340 nM.
The corresponding values for `C=CCN(C(=O)CNC(=O)c1cc2cc(Cl)ccc2[nH]1)C1CCCC1` are 900 nM and 96 nM.
On to `N#CCCN(C(=O)CNC(=O)c1cc2cc(Cl)ccc2[nH]1)C1CCCC1`, for which the figures for the 50% inhibitory concentration (IC50) (in the assay on SK-HEP1; in assay [1]) were 750 nM and 140 nM, respectively.
The like results for `O=C(O)CN(C(=O)CNC(=O)c1cc2cc(Cl)ccc2[nH]1)C1CCCC1` were, in that order, greater than 10000 nM and 260 nM.
The like results for `CN(C(=O)CNC(=O)c1cc2cc(Cl)ccc2[nH]1)c1cccnc1` were, in that order, 1700 nM and 330 nM.
In assay [1], `COCCCN(C(=O)CNC(=O)c1cc2cc(Cl)ccc2[nH]1)C1CCCC1` gave a half-maximal inhibitory concentration (IC50) of 370 nM.
Take `O=C(NCC(=O)N(CCO)C1CCOC1)c1cc2cc(Cl)ccc2[nH]1` (stereo not given): the values for the IC50 (in the assay with SK-HEP1; in assay [1]) were 1800 nM and 55 nM, respectively.
The like results for `COCC(O)CN(C(=O)CNC(=O)c1cc2cc(Cl)ccc2[nH]1)C1CCCC1` (stereo not given) were, in that order, 870 nM and 100 nM.
As to `O=C(NCC(=O)N(CCO)C1CCc2ccccc21)c1cc2cc(Cl)ccc2[nH]1` (stereo not given), the IC50 in the assay with SK-HEP1 is 1800 nM; in assay [1], 49 nM.
For `O=C(NCC(=O)N(CCO)C1CCCCCCCC1)c1cc2cc(Cl)ccc2[nH]1`, the IC50 turned out to be 28000 nM with SK-HEP1 and 82 nM in assay [1].
The like results for `CC(C)CN(C)C(=O)CNC(=O)c1cc2cc(Cl)ccc2[nH]1` were, in that order, 620 nM and 230 nM.
For `COCC(N)CN(C(=O)CNC(=O)c1cc2cc(Cl)ccc2[nH]1)C1CCCC1` (stereo not given), the 50% inhibitory concentration (IC50) in assay [1] came to 1200 nM.
On the same count and under the same terms, with `CN(C(=O)CNC(=O)c1cc2cc(Cl)ccc2[nH]1)C(C)(C)C` the figure was 670 nM; with `CN(C(=O)CNC(=O)c1cc2cc(Cl)ccc2[nH]1)C1CCN(C=O)CC1`, 8400 nM.
Turning to `CCCCN(C)C(=O)CNC(=O)c1cc2cc(Cl)ccc2[nH]1`, the results for the IC50 (with SK-HEP1; in assay [1]) were 1400 nM and 150 nM, respectively.
`CN(Cc1cccnc1)C(=O)CNC(=O)c1cc2cc(Cl)ccc2[nH]1`: half-maximal inhibition in assay [1] (IC50) was put at 1900 nM. In other words, the single-digit micromolar range.
On to `CN(CC(F)(F)F)C(=O)CNC(=O)c1cc2cc(Cl)ccc2[nH]1`, for which, in assay [1], the half-inhibitory concentration (IC50) is 1900 nM.
In the case of `CC(C)(C)N(CCO)C(=O)CNC(=O)c1cc2cc(Cl)ccc2[nH]1`, the IC50 in the assay with SK-HEP1 amounted to 6700 nM; in assay [1], 290 nM.
The corresponding values for `CCOC(=O)CN(C(=O)CNC(=O)c1cc2cc(Cl)ccc2[nH]1)C1CCCC1` are 5200 nM and 530 nM.
Consider `CN(C(=O)CNC(=O)c1cc2cc(Cl)ccc2[nH]1)C1CCOCC1`, for which the 50% inhibitory concentration (IC50) with SK-HEP1 was 3400 nM; in assay [1], 510 nM.
In the case of `NC(CO)CN(C(=O)CNC(=O)c1cc2cc(Cl)ccc2[nH]1)C1CCCC1` (stereo not given), the IC50 was 8300 nM with SK-HEP1 and 510 nM in assay [1].
The molecule `CC(C)OCC(O)CN(C(=O)CNC(=O)c1cc2cc(Cl)ccc2[nH]1)C1CCCC1` (stereo not given) returned a concentration for half-maximal inhibition (IC50) in assay [1] of 930 nM.
As for `CCN(C(=O)CNC(=O)c1cc2cc(Cl)ccc2[nH]1)C1CCCC1`, the IC50 is 410 nM in the assay on SK-HEP1 and 210 nM in assay [1].
The corresponding values for `CN(C(=O)CNC(=O)c1cc2cc(Cl)ccc2[nH]1)C1CCCCCC1` are greater than 10000 nM and 320 nM.
In turn, `O=C(NCC(=O)N(CCO)C1CCS(=O)(=O)C1)c1cc2cc(Cl)ccc2[nH]1` (stereo not given) came in with an IC50 in assay [1] of 1300 nM.
As to `CN(C)C(=O)CN(C(=O)CNC(=O)c1cc2cc(Cl)ccc2[nH]1)C1CCCC1`, the IC50 in the assay on SK-HEP1 was found to be 13000 nM; in assay [1], 410 nM.
The corresponding values for `O=C(NCC(=O)N(CCO)C1CCCCCC1)c1cc2cc(Cl)ccc2[nH]1` are 2300 nM and 30 nM.
The corresponding values for `O=C(NCC(=O)N(CCO)Cc1ccco1)c1cc2cc(Cl)ccc2[nH]1` are 1500 nM and 260 nM.
`CN(C(=O)CNC(=O)c1cc2cc(Cl)ccc2[nH]1)C1CCS(=O)(=O)C1` (stereo not given): the IC50 was 2000 nM with SK-HEP1 and 410 nM in assay [1].
